Experimental data of several laboratories.
Compare with care: the assays were run in different laboratories.
Cell line: HepG2
Observed: cell growth or viability

With `CCc1ccc(C2=NC(=Cc3ccc(CCCCCCCCCC(C)O)[nH]3)C(OC)=C2)[nH]1` (stereo not drawn) the IC50 was 1.76 µM.
`CC(=O)O[C@@H]1c2c(ccc3ccc(=O)oc23)OC(C)(C)[C@@H]1OC(=O)C1(C)OC1C` (stereo partly drawn) gave an IC50 of 20.7 µM (WST-1).
The IC50 of `COc1cc2[nH]c(C)c(-c3ccc(Oc4ccc(OC(F)(F)F)c(F)c4)cc3)c(=O)c2cc1Cl` is reported as > 10 µM (resazurin).
`CC1(C)CC[C@]2(C)CC[C@]3(C)[C@H]4CC=C5[C@@H](CC[C@H](O)C5(C)C)[C@]4(C)CC[C@@]3(C)[C@@H]2C1` gave an IC50 of 50.9 µM (WST-1).
The viability of `CC(C)(C)CC(C)(C)Nc1c(-c2cccc(C#N)c2)nc2ncccn12` is reported as 74.5% (MTT; 25 µM, 48 h).
With `CNc1cccc2cc(C(=O)NCc3ccc(C(=O)O)cc3)c(=O)[nH]c12` the cell death was 18% (CCK-8; 50 µM, 48 h).
For `Cc1[nH]c2ccc(Cl)cc2c(=O)c1-c1ccc(Oc2ccc(OC(F)(F)F)cc2)nc1`, the IC50 was > 10 µM (resazurin).
For `CC1=C(C)C(c2ccc[nH]2)=NC1=Cc1ccc(CCCCCCCCCC(C)O)[nH]1` (stereo not drawn), the IC50 was 9.38 µM.
`CNc1cccc2cc(C(=O)NCCc3cccc(C(=O)O)c3)c(=O)[nH]c12` gave a cell death of 5.9% (CCK-8; 10 µM, 48 h).
For `COc1ccc(CCN2CCC(Nc3nc4ccccc4n3Cc3ccc(F)cc3)CC2)cc1`, the viability was 113% (resazurin; 1 µM, 24 h).
For `COc1ccc2c(c1)c1c(n2CO)CN2CCc3cc(OCc4ccccc4)c(OC)cc3C2C1` (stereo not drawn), the viability was 100% (5 µM, 24 h).
With `CCCCCCn1c(-c2cccc(Cl)c2)n[nH]c1=S` the viability was 92% (resazurin; 50 µM, 24 h).
`COc1ccc2c(c1)c1c(n2CO)CN2CCc3cc(OC)c(OCC(F)(F)F)cc3C2C1` (stereo not drawn) has a viability of 74.7% (20 µM, 24 h).
The IC50 of `COC1=CC(c2ccco2)=NC1=Cc1ccc(CCCCCCCCCC(C)O)[nH]1` (stereo not drawn) is reported as > 100 µM.
`COc1cc2c(cc1OCc1ccccc1F)C1Cc3c(n(CO)c4ccccc34)CN1CC2` (stereo not drawn) gave a viability of 83.6% (20 µM, 24 h).
For `COc1cc2[nH]c(C)c(-c3ccc(Oc4ccc(F)c(OC(F)(F)F)c4)cc3)c(=O)c2cc1Cl`, the IC50 was > 10 µM (resazurin).
`COc1ccc2c(c1)c1c(n2CO)CN2CCc3cc(OC)c(OCc4ccc(F)cc4)cc3C2C1` (stereo not drawn) has a viability of 104% (10 µM, 24 h).
For `CCCCCCCCCCCCCCCCOP(=O)([O-])OCC[N+](C)(C)C`, the CC50 was > 20 µM (MTS; 24 h).
